# Assay results: PubChem BioAssay
# The source made the active and inactive calls.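 Rule for the calls, unless noted: active = inhibition at or above 50% relative to wild type and mutant plate controls; inactive = inhibition below 50%.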
# Key:
# [1] = inhibitors of TNFa-induced NFkB p65 translocation, primary screen, imaging, HUVEC, MLSMR starter and 10KST1 sets (AID 438;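 active = inhibition above 20% together with a positive visual image hit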;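 note: compound added about 3h40 before a 20 min TNFalpha stimulation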;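 for inhibition: signal is the nuclear over cytoplasmic p65 intensity ratio per well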); conditions: HUVEC TNFa-induced p65 nuclear translocation; cell count: measured here: nuclei count (cytotoxicity indicator), at 2.08 µM; inhibition: at 2 µM, stronger effect = higher value, 0% TNFa-plus-vehicle, 100% no-TNFa wells
# [2] = inhibitors of E-selectin induction by TNFa, primary screen, imaging, HUVEC, immunofluorescence, MLSMR starter and 10KST1 sets (AID 487;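 active = visually confirmed hit in the image check and inhibition above 20%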;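 for inhibition: signal is fraction of cell area covered by stained E-selectin grains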;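 for nuclei count: 100% = median nuclei count of all wells on the same plate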); conditions: HUVEC TNFalpha-induced E-selectin immunofluorescence imaging, at 2 µM; inhibition: stronger effect = higher value; nuclei count: measured here: cell number, toxicity
# [3] = DUSP6 inhibitors restoring Erk phosphorylation by chemical complementation, primary imaging in DUSP6-transfected HeLa (AID 609;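 active = compounds giving at least 50% inhibition in the cell-based MKP-3 phosphatase rescue imaging test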;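 for inhibition: phospho-Erk level distribution per well compared with pooled transfected vehicle control wells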); conditions: HeLa MKP-3 transfected, phospho-Erk imaging KS statistic, at 10 µM, cells stimulated with TPA for 15 min
# [4] = target: Dual specificity protein phosphatase 6 (Homo sapiens) (UniProt Q16828); assay: as above; conditions: HeLa MKP-3 transfected, phospho-Erk imaging KS statistic; at 10 µM; stronger effect = higher value; cells stimulated with TPA for 15 min
# Sequence of Dual specificity protein phosphatase 6 (Homo sapiens) (Q16828 whole entry, looked up): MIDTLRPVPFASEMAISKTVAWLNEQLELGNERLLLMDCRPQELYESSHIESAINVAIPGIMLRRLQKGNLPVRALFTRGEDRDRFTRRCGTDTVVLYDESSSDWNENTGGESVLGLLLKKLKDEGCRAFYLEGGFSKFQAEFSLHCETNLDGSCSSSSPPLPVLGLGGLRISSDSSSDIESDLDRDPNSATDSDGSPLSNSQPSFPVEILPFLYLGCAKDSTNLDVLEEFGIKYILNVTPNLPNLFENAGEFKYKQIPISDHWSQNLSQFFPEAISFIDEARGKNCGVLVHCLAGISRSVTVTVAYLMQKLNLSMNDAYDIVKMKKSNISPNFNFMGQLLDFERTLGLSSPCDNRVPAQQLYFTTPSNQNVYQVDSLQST
# [5] = target: Voltage-gated potassium channel subunit beta-2 (Rattus norvegicus) (UniProt P62483); assay: KvBeta enzyme negative modulators, primary screen, biochemical, NADPH fluorescence (AID 622;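 active = fluorescence slope higher than the sample average by over 3 SD, cut at about -0.22 in these data, passing the limit was not always enough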;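 note: slope of raw intensity against log time taken from 70 to 1610 s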); conditions: recombinant KvBeta, 4-cyanobenzaldehyde reduction, at 10 µM, stronger effect = higher value
# Sequence of Voltage-gated potassium channel subunit beta-2 (Rattus norvegicus) (P62483 whole entry, looked up): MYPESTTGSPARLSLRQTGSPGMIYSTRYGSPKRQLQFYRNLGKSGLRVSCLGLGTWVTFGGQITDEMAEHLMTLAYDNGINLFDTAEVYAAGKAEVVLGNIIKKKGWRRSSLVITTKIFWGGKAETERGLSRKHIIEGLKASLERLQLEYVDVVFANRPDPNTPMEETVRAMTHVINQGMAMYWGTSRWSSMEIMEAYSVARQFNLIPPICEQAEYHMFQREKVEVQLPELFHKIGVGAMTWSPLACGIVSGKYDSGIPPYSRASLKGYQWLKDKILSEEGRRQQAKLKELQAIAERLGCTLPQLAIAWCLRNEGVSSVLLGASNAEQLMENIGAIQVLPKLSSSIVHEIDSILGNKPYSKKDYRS
# [6] = target: Voltage-gated potassium channel subunit beta-2 (Rattus norvegicus) (UniProt P62483); assay: KvBeta positive modulators, primary screen, biochemical, NADPH fluorescence (AID 623;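 active = NADPH fluorescence slope more negative than the mean of all samples by about 3 SD, 99.7% confidence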;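 note: fluorescence intensity change per second fitted from 20 to 320 s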); conditions: Recombinant KvBeta, NADPH fluorescence decrease slope, 10 min; at 10 µM; stronger effect = lower value
# [7] = target: Muscarinic acetylcholine receptor M4 (Homo sapiens) (UniProt P08173); assay: compounds altering M4/GIRK thallium flux, either direction, primary screen, M4 allosteric agonist project, cell-based, HEK293 M4/GIRK, BTC-AM (AID 625;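 active = fluorescence slope after compound addition differing from the mean of all tested samples at 99.7% confidence, mostly higher but some lower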;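 note: thallium influx through GIRK channels coupled to M4 in HEK293 cells with BTC-AM dye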); conditions: at 10 µM, actives lie on both sides
# Sequence of Muscarinic acetylcholine receptor M4 (Homo sapiens) (P08173 whole entry, looked up): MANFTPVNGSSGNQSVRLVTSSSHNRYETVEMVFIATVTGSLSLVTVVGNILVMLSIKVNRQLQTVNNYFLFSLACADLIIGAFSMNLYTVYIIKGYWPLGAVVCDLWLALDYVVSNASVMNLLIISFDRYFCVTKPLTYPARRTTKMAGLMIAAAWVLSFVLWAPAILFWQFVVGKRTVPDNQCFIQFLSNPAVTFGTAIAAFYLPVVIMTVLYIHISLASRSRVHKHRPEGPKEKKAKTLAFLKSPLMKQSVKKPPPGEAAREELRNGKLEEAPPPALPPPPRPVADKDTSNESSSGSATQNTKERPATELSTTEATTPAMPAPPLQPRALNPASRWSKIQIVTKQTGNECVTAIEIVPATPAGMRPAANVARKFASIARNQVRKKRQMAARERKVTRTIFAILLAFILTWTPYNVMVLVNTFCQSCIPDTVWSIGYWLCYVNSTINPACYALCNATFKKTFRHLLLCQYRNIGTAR
# Method in brief: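 assay system = HEK293 cells with M4 receptor and GIRK channels | medium = pH 7.3 thallium assay buffer | doses = 10 µM final, single point | timing = cells overnight at 37 °C, BTC-AM loading 1 h, reads 2 min total | signal = BTC-AM fluorescence, 1 Hz kinetic reads | read-out = post-addition slope, 15–24 s, of baseline-normalized fluorescence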
# [8] = inhibitors of larval lipid processing in zebrafish, primary screen, whole organism, PED6 fluorescence, gall bladder and intestine (AID 686;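 active = a full or partial loss of lipid-probe fluorescence in the fish gall bladder, intestine or both, judged by eye; inactive = no fluorescence loss, or compound toxic to the fish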;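 note: larvae 5 to 7 days old with five fish per well; signal comes from phospholipase A2 cleavage of quenched PED6 carried via bile; overnight exposure to compound and PED6 before scoring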); conditions: Zebrafish larvae PED6 lipid processing, fluorescence scoring; screened at 20 µM (by protocol)
# Method in brief: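 Also added: quenched phospholipase substrate PED6, 100 nM final, ingested by larvae; System: zebrafish larvae, 5-7 d; Quantity: 5 larvae per well; Compound: 20 µM single dose; Schedule: overnight compound and PED6 incubation; Read-out: visual per-well fluorescence inhibition score; Measured by: By-eye fluorescence microscopy; Medium: E3.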
# [9] = inhibitors of Chlamydomonas gravitaxis, primary screen, whole organism, Chlamydomonas reinhardtii, WT vs cilia-less mutant, absorbance, 96-well (AID 463189); conditions: OD600 absorbance, 2 days, at 10 µM, stronger effect = higher value;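 note: 0% = wild type cc124 cells in DMSO and 100% = ciliumless bld1 mutant cells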
# [10] = measured here: cell density z-score
# [11] = measured here: nuclear c-Myc green intensity z-score
# [12] = measured here: nuclear pErk red intensity z-score, stronger effect = higher value
SMILES,cell count [1],inhibition [1],inhibition [2],nuclei count [2],"z-score [3, 10]","z-score [3, 11]","z-score [3, 12]",inhibition [4],fluorescence slope [5],NADPH fluorescence slope [6],fluorescence slope [7],outcome [8],inhibition [9]
CCOC(=O)C1=C(C)OC(N)=C(C#N)C1c1cc2ccccc2nc1N1CCCCC1 (stereo unspecified),619,-8.2% (inactive),-33.5% (inactive),181%,-0.314,0.189,0.368,-14.6% (inactive),-0.315 (inactive),-8.1e-06 (inactive),0.00507 (inactive),inactive,37.2% (inactive)
O=C(O)CSCC(=O)Nc1ccc(S(=O)(=O)N2CCCCC2)cc1,500,-7.8% (inactive),-62% (inactive),162%,0.13,-1.22,0.192,-3.95% (inactive),-0.424 (inactive),-3.2e-05 (inactive),0.00479 (inactive),inactive,-4.71% (inactive)
CCC(C(=O)Nc1nccs1)(C(F)(F)F)C(F)(F)F,719,-18.9% (inactive),-106% (inactive),203%,0.755,0.213,0.296,5.95% (inactive),-0.49 (inactive),-6.4e-05 (inactive),0.00509 (inactive),inactive,0.594% (inactive)
CC1(C)NC(=O)N(CC(O)COc2cc3ccccc3cc2C(=O)N2CCCCC2)C1=O (stereo unspecified),595,-11.9% (inactive),5.9% (inactive),157%,0.439,1.12,-0.435,5.42% (inactive),-0.383 (inactive),2.1e-06 (inactive),0.00552 (inactive),inactive,33.9% (inactive)
Cn1c(=O)c2c3c(sc2n2c(SCC(=O)c4ccccc4)nnc12)COC(C)(C)C3,532,-12.7% (inactive),44.5% (inactive),48.5%,0.653,-0.107,-0.293,9.07% (inactive),-0.511 (inactive),1.2e-05 (inactive),0.00374 (inactive),inactive,35.1% (inactive)
N#Cc1nc(COc2ccc(Cl)cc2)oc1N1CCN(Cc2ccccc2)CC1,489,-3% (inactive),-24.2% (inactive),139%,-0.636,0.047,1.31,-2.29% (inactive),-0.411 (inactive),-5.4e-05 (inactive),0.00907 (inactive),inactive,3.53% (inactive)
O=S(=O)(c1ccccc1)N(CC(O)CN1CCCCC1)c1ccccc1 (stereo unspecified),596,-4.6% (inactive),36.6% (inactive),84.8%,-0.887,0.0372,0.232,5.42% (inactive),-0.342 (inactive),-2.3e-05 (inactive),0.00483 (inactive),inactive,26.5% (inactive)
O=C(CSc1nc2ccccc2c(=O)n1CC1CCCCC1)N1CCOCC1,369,-5.3% (inactive),-6.6% (inactive),136%,-0.271,-0.657,-0.609,7.42% (inactive),-0.465 (inactive),-8.1e-05 (inactive),0.00433 (inactive),inactive,-8.49% (inactive)
CCCc1nc2n[nH]c(N)c2c2c1CCCC2,478,-12.3% (inactive),-64.3% (inactive),118%,-0.479,-0.89,-1.19,-2.09% (inactive),-0.48 (inactive),-0.000102 (inactive),0.00548 (inactive),inactive,-1.38% (inactive)
NC(=O)C(c1ccccc1)C1CCCC1 (stereo unspecified),603,-8.2% (inactive),-33.8% (inactive),113%,1.58,-0.32,-0.629,-3.95% (inactive),-0.409 (inactive),-4.8e-05 (inactive),0.00443 (inactive),inactive,-3.81% (inactive)
CCOc1ccc(C2C=C(c3ccccc3)Nc3ncnn32)cc1 (stereo unspecified),531,-1.1% (inactive),58.8% (inactive),151%,-0.603,0.992,-0.889,11.9% (inactive),-0.0438 (inactive),-6.4e-06 (inactive),0.00687 (inactive),inactive,22.6% (inactive)
Cn1c(NCc2ccccc2)nc2c1c(=O)n(Cc1ccccc1)c(=O)n2C,694,-5.5% (inactive),-54.8% (inactive),172%,0.899,-0.674,1.21,5.95% (inactive),-0.461 (inactive),-8.2e-05 (inactive),0.00535 (inactive),inactive,6.49% (inactive)
NC(=O)C1CCN(C2OC(=O)c3ccccc32)CC1 (stereo unspecified),399,-1.7% (inactive),-148% (inactive),160%,0.349,0.288,-0.804,5.65% (inactive),-0.447 (inactive),-8.4e-05 (inactive),0.0046 (inactive),inactive,33.2% (inactive)
CC1(C)Cc2c(C#N)c(N3CCN(C(=O)c4ccco4)CC3)nc(-c3ccco3)c2CS1,639,-0.1% (inactive),-82.6% (inactive),138%,-1.4,-0.121,-2.48,-4.27% (inactive),-0.464 (inactive),-6.6e-05 (inactive),0.00584 (inactive),inactive,3.99% (inactive)
CC(C)(C)c1cc(-c2ccco2)c(C#N)c(SCC#N)n1,685,6.9% (inactive),-48.1% (inactive),116%,0.036,0.336,0.596,-9.53% (inactive),-0.442 (inactive),-7.2e-05 (inactive),0.0081 (inactive),inactive,-12.6% (inactive)
CCOc1ccc(NC(=O)c2nn(C)cc2Br)cc1,647,2.4% (inactive),-41% (inactive),157%,0.327,0.393,-0.814,-4.27% (inactive),-0.489 (inactive),-6.1e-05 (inactive),0.00579 (inactive),inactive,4.55% (inactive)
CC12CCC(=O)N1c1c(sc3nc(N4CCOCC4)c4c(c13)CCCC4)C(=O)N2 (stereo unspecified),363,1.4% (inactive),-105% (inactive),122%,-0.444,1.24,0.642,5.42% (inactive),-0.316 (inactive),-5.5e-05 (inactive),0.00445 (inactive),inactive,26.7% (inactive)
CC(=O)Oc1ccc2c(C)cc(=O)[nH]c2c1,666,-2% (inactive),-13% (inactive),99.4%,-0.72,0.616,0.878,5.95% (inactive),-0.502 (inactive),-0.000195 (active),0.00681 (inactive),inactive,22.8% (inactive)
CCCc1cc(=O)oc2c(C)c(O)c(CN3CCCCC3)cc12,657,-2.4% (inactive),-23.3% (inactive),157%,-0.426,-0.355,0.314,1.04% (inactive),-0.00538 (inactive),-1.8e-06 (inactive),0.00467 (inactive),inactive,0.97% (inactive)
COc1ccc(/C(O)=C2\C(=O)C(=O)N(CCN(C)C)C2c2cccc(OC)c2OC)cc1Cl (stereo unspecified),629,-9.8% (inactive),-43.6% (inactive),170%,-0.541,-0.411,-0.226,11.4% (inactive),-0.443 (inactive),-3.1e-05 (inactive),0.00451 (inactive),inactive,10.3% (inactive)
CN(C)c1ccc(C=Nc2cnn(C)c2C(N)=O)cc1,657,5.6% (inactive),2% (inactive),112%,-0.322,0.511,0.593,9.91% (inactive),-0.548 (inactive),-8.2e-05 (inactive),0.00504 (inactive),inactive,13.4% (inactive)
COc1ccc(C2C(C#N)=C(C)NC3=C2C(=O)c2ccccc23)cc1 (stereo unspecified),678,0.7% (inactive),-27.5% (inactive),145%,1.09,1.69,-1.69,21.8% (inactive),-0.5 (inactive),-4.8e-05 (inactive),0.00419 (inactive),inactive,-2.6% (inactive)
CCCc1nc(N2CCCC2)c(C#N)c2c1CCCC2,605,-1.2% (inactive),-118% (inactive),141%,-1.08,0.0644,-0.444,-5.81% (inactive),-0.448 (inactive),-9.6e-05 (inactive),0.00554 (inactive),inactive,4.3% (inactive)
CCN(CC)CCN1C(=O)C(O)=C(C(C)=O)C1c1ccc(OC)c(OC)c1 (stereo unspecified),466,0.4% (inactive),-202% (inactive),182%,0.172,-0.258,1.22,-5.62% (inactive),-0.445 (inactive),-4.1e-05 (inactive),0.00464 (inactive),inactive,2.41% (inactive)
CCc1ccc(-c2cn3nc(C)c(C)nc3n2)cc1,539,-0.3% (inactive),5.5% (inactive),143%,0.256,-1.56,-0.591,9.91% (inactive),-0.0112 (inactive),2.5e-06 (inactive),0.00271 (inactive),inactive,23.7% (inactive)
Cn1c(N2CCN(c3ccccn3)CC2)nc2c1c(=O)n(Cc1ccc(Cl)cc1)c(=O)n2C,678,5.8% (inactive),-153% (inactive),180%,-0.409,-1.46,-0.591,27.8% (inactive),-0.498 (inactive),-2.6e-05 (inactive),0.00592 (inactive),inactive,24.6% (inactive)
O=C(O)C1[C@H]2C(=O)N(Cc3cccs3)C[C@]23C=C[C@H]1O3 (stereo partly specified),598,-10.3% (inactive),-12.8% (inactive),189%,0.152,1.12,-0.313,6.04% (inactive),-0.481 (inactive),-8e-05 (inactive),0.00643 (inactive),inactive,-4.98% (inactive)
